Test results taken from PubChem BioAssay AID2373 (NMMLSC, 2010).
pKd: −log10 of the molar value.

Target: Cell division control protein 42 homolog (Homo sapiens) (UniProt P60953)
Experiment: Cdc42 GTP Bmax and Kd shifts – biochemical, Mg buffer, varying GTP, mechanism study for Ras-family GTPase inhibitor project, late-stage follow-up (AID 2373)
Conditions: GST-Cdc42 beads, BODIPY-GTP binding, flow cytometry
Procedure, shortened: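 system = GST-Cdc42 on glutathione beads | medium = 1 mM MgCl2 (magnesium condition) | timing = beads loaded overnight at 4 °C, compound preincubation 2 min | signal = flow cytometry, median bead fluorescence at 530 nm | read-out = fitted GTP Bmax and Kd | benchmarks = DMSO vehicle in place of compound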

Sequence of Cell division control protein 42 homolog (Homo sapiens) (P60953 whole entry, looked up): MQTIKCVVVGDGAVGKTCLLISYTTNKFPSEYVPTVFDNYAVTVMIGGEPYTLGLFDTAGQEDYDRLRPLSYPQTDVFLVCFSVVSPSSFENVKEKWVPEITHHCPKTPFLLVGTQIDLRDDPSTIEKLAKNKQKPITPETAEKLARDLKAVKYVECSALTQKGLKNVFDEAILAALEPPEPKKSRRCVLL

GTP Bmax with compound (at 10 µM, stronger effect = lower value): 2320
pKd (measured here: GTP affinity with compound): 7.78
Structure (SMILES): COc1ccc(C2CC(c3ccccc3)=NN2c2ccc(S(N)(=O)=O)cc2)cc1 (configuration not stated)
